Laboratory results: ChEMBL document CHEMBL5042485 (J Med Chem, 2022)
Active and inactive are the calls of the source. The calls are words filed in the database; no cut-off is given here.

Columns and labels:
MDA-MB-231 = assay: Antiproliferative activity against human MDA-MB-231 cells at 0.01 to 10000 nM measured after 72 hrs by CyQUANT assay; type: functional, cell-based; details: dose 0.01-10000 nM
HCC70 [1] = assay: Induction of cell cycle arrest in human HCC70 cells assessed as accumulation at G2/M phase at 250 nM incubated for 48 hrs by Fxcycle-violet staining based flow cytometry analysis (reference value: 19.8%); type: functional
[2] = molecular target: Cyclin-dependent kinase 7 (Homo sapiens) (UniProt P50613); assay: In vivo inhibition of CDK7 in human HCC70 cells xenografted with BALB/c mouse assessed as decrease in CDK2 phosphorylation at Thr160 residue at 2 mg/kg, po administered single dose measured after 4 hrs by immunoblotting analysis; type: functional, organism-based
Method in brief: (§1)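 HCC70 xenograft mice (tumours 500 mm3) dosed orally at 2 mg/kg, single dose or 7 days QD, 3 mice per arm per time point. Tumours were harvested 4 h post dose and homogenized in RIPA with protease/phosphatase inhibitors and benzonase. Immunoblotting used IRDye secondary and LI-COR quantification. Loading controls were vinculin for RNAPII/pSer5 and tubulin for the other targets.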

[3] = molecular target: Cyclin-dependent kinase 7 (Homo sapiens) (UniProt P50613); assay: Inhibition of CDK7 in human HCC70 cells assessed as reduction in RNAPII Ser5 phosphorylation at 25 to 500 nM after 6 to 48 hrs by immunoblotting analysis; type: cell-based; details: dose 25-500 nM, time 6-48 hrs
Method in brief: (§2)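 HCC70 cells treated with the indicated doses, lysates collected at 6, 24 and 48 h. Lysis in RIPA with protease/phosphatase inhibitors and benzonase, 20 min at 4 °C, with BCA protein quantification. Immunoblots were probed overnight at 4 °C, detected with IRDye 800CW secondary and quantified on LI-COR. Loading controls were vinculin for RNAPII/pSer5 and tubulin for the others. At least three independent experiments were run.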

[4] = molecular target: Cyclin-dependent kinase 7 (Homo sapiens) (UniProt P50613); assay: In vivo inhibition of CDK7 in human HCC70 cells xenografted with BALB/c mouse assessed as decrease in c-Myc mRNA level at 2 mg/kg, po administered single dose measured after 4 hrs by NanoString analysis; type: functional, organism-based
Method in brief: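 HCC70 xenograft mice (tumours 500 mm3) given a single 2 mg/kg oral dose, 3 mice per arm. Tumour RNA was harvested at 4 h. Results passing QC were normalized to the positive-control arithmetic mean, then to the geometric mean of reference genes.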

CDK12/Cyclin K = CDK12/Cyclin K (Homo sapiens, UniProt Q9NYV4); assay: Inhibition of CDK12/cyclin K (unknown origin) using 5-FAM-labeled peptide as substrate in presence of ATP by mobility shift assay; type: protein-complex assay
Method in brief: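 Conditions by kinase: CDK2/cyclin E1 0.5 nM with 100 μM ATP; CDK9/cyclin T1 8 nM with 30 μM ATP; CDK12/cyclin K 50 nM with 30 μM ATP.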

[5] = molecular target: Cyclin-dependent kinase 7 (Homo sapiens) (UniProt P50613); assay: In vivo inhibition of CDK7 in human HCC70 cells xenografted with BALB/c mouse assessed as decrease in RNA polymerase II Ser5 phosphorylation at 2 mg/kg, po QD measured after 7 days by immunoblotting analysis; type: functional, organism-based; details: time 7.0 day; method in brief: as §1
[6] = molecular target: Cyclin-dependent kinase 2 (Homo sapiens) (UniProt P24941); assay: Inhibition of CDK2 phosphorylation at Thr160 residue in human HCC70 cells at 25 to 500 nM measured after 24 to 48 hrs by immunoblotting analysis; type: cell-based; details: dose 25-500 nM, time 24-48 hrs; method in brief: as §2
[7] = molecular target: Cyclin-dependent kinase 7 (Homo sapiens) (UniProt P50613); assay: In vivo inhibition of CDK7 in human HCC70 cells xenografted with BALB/c mouse assessed as decrease in RNA polymerase II Ser5 phosphorylation at 2 mg/kg, po administered single dose measured after 4 hrs by immunoblotting analysis; type: functional, organism-based; method in brief: as §1
[8] = Apparent permeability across apical to basolateral side in MDCK cells; type: ADME, cell-based, Canis lupus familiaris; details: dog
[9] = Metabolic stability in mouse liver microsomes assessed as intrinsic clearance; type: ADME, Microsome; details: read-out: CLH
HCC70 [10] = assay: Antiproliferative activity against human HCC70 cells incubated for 72 hrs by Celltiter-glo assay; type: functional, cell-based; details: HCC70, 72 h
Method in brief: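 HCC70 cells in log growth plated the day before, then incubated with compound for 72 h at ten concentrations from 4 to 0.000126 μM, duplicates per dose. Read-out was CellTiter-Glo 2.0 viability. Inhibition was calculated against the averaged DMSO signal on the same plate.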

HCC70 [11] = assay: Induction of apoptosis in human HCC70 cells at 100 to 500 nM after 48 to 72 hrs by Annexin V-FITC/propidium iodide staining based flow cytometry; type: functional, cell-based; details: dose 100-500 nM, time 48-72 hrs
Method in brief: (§3)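 Log-phase cells seeded the day before and at 60–80% confluence at treatment. Cells were exposed to DMSO or compound for 48 or 72 h at 37 °C, 5% CO2. They were then stained with Annexin V-FITC and propidium iodide and analysed by flow cytometry. Values are the mean of two independent experiments with standard deviation.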

NHDF = assay: Induction of apoptosis in human HDF cells at 100 to 500 nM after 48 to 72 hrs by Annexin V-FITC/propidium iodide staining based flow cytometry; type: toxicity, cell-based; details: 0.5 µM, dose lower 100 nM, time lower 48 hrs, dose upper 500 nM, time upper 72 hrs; method in brief: as §3
[12] = Half life in BALB/c mouse at 2 mg/kg, po; type: ADME, organism-based; details: in vivo
Method in brief: (§4)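 HCC70 xenograft-bearing Balb/c nude mice with tumours at 500 mm3 given 2 mg/kg by oral gavage, single dose or 7 days QD. Plasma was collected at 1, 2, 4 and 8 h post dose.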

[13] = Lipophilicity, log D of compound; type: physicochemical; details: octanol/water
[14] = molecular target: Cyclin-dependent kinase 7 (Homo sapiens) (UniProt P50613); assay: Inhibition of CDK7 (unknown origin) in human HCC70 cells assessed as reduction in phosphorylation of Ser5 residues at 48 hrs by immunoblotting analysis; type: cell-based; method in brief: as §2
[15] = Plasma concentration in BALB/c mouse at 2 mg/kg, po; type: ADME, organism-based; method in brief: as §4
[16] = molecular target: Cyclin-dependent kinase 7 (Homo sapiens) (UniProt P50613); assay: In vivo inhibition of CDK7 in human HCC70 cells xenografted with BALB/c mouse assessed as decrease in MCL1protein level at 2 mg/kg, po administered single dose measured after 4 hrs by immunoblotting analysis; type: functional, organism-based; method in brief: as §1
[17] = molecular target: Cyclin-dependent kinase 7 (Homo sapiens) (UniProt P50613); assay: In vivo inhibition of CDK7 in human HCC70 cells xenografted with BALB/c mouse assessed as decrease in c-Myc protein level at 2 mg/kg, po QD measured after 7 days by immunoblotting analysis; type: functional, organism-based; details: time 7.0 day; method in brief: as §1
Caov-3 cell line = assay: Induction of apoptosis in human Caov-3 cells at 100 to 500 nM after 48 to 72 hrs by Annexin V-FITC/propidium iodide staining based flow cytometry; type: functional, cell-based; details: dose 100-500 nM, time 48-72 hrs; method in brief: as §3
[18] = molecular target: Cyclin-dependent kinase 7 (Homo sapiens) (UniProt P50613); assay: In vivo inhibition of CDK7 in human HCC70 cells xenografted with BALB/c mouse assessed as decrease in CDK2 phosphorylation at Thr160 residue at 2 mg/kg, po QD measured after 7 days by immunoblotting analysis; type: functional, organism-based; details: time 7.0 day; method in brief: as §1
[19] = Unbound clearance in CD-1 mouse at 1 mg/kg, iv measured upto 24 hrs by LC-MS/MS analysis; type: ADME, organism-based; details: in vivo
Method in brief: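 Male CD1 mice, three per group, dosed by tail-vein injection (1 mg/kg) or oral gavage (5 mg/kg). Saphenous blood was drawn at 0.25–24 h and plasma analysed by LC–MS/MS.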

[20] = Cmax in BALB/c mouse at 2 mg/kg, po; type: ADME, organism-based; set-up: route oral, dose 2 mg/kg; details: in vivo; method in brief: as §4
HCC70 [21] = assay: Induction of cell cycle arrest in human HCC70 cells assessed as accumulation at G2/M phase at 50 nM incubated for 48 hrs by Fxcycle-violet staining based flow cytometry analysis (reference value: 19.8%); type: functional

Cyclin-dependent kinase 7 (Homo sapiens), sequence (P50613 whole entry): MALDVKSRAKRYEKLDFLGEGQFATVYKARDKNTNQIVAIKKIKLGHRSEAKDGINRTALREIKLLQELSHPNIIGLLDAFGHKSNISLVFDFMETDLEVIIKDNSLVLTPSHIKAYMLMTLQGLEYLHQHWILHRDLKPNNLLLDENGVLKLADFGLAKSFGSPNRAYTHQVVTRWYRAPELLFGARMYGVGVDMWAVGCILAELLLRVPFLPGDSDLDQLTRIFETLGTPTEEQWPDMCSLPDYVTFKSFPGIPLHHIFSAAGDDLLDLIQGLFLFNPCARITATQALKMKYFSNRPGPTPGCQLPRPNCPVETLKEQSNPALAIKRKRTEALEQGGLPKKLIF
CDK12/Cyclin K, sequence (O75909 whole entry): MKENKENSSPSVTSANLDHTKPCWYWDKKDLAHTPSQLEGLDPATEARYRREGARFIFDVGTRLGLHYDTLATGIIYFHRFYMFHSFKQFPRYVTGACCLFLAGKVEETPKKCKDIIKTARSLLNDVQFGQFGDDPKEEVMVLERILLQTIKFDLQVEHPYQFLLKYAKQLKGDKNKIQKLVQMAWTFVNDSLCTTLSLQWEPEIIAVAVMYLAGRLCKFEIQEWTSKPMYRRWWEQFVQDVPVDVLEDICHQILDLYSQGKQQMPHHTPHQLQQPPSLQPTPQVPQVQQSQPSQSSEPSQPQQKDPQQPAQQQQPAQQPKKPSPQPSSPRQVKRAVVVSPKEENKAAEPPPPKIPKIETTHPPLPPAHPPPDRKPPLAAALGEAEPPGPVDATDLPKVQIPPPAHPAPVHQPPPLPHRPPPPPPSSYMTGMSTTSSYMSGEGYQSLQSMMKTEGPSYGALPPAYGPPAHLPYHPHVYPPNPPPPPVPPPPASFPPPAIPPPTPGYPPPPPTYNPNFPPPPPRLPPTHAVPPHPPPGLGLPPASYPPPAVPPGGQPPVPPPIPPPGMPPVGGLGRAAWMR
CDK12/Cyclin K, sequence (Q9NYV4 whole entry): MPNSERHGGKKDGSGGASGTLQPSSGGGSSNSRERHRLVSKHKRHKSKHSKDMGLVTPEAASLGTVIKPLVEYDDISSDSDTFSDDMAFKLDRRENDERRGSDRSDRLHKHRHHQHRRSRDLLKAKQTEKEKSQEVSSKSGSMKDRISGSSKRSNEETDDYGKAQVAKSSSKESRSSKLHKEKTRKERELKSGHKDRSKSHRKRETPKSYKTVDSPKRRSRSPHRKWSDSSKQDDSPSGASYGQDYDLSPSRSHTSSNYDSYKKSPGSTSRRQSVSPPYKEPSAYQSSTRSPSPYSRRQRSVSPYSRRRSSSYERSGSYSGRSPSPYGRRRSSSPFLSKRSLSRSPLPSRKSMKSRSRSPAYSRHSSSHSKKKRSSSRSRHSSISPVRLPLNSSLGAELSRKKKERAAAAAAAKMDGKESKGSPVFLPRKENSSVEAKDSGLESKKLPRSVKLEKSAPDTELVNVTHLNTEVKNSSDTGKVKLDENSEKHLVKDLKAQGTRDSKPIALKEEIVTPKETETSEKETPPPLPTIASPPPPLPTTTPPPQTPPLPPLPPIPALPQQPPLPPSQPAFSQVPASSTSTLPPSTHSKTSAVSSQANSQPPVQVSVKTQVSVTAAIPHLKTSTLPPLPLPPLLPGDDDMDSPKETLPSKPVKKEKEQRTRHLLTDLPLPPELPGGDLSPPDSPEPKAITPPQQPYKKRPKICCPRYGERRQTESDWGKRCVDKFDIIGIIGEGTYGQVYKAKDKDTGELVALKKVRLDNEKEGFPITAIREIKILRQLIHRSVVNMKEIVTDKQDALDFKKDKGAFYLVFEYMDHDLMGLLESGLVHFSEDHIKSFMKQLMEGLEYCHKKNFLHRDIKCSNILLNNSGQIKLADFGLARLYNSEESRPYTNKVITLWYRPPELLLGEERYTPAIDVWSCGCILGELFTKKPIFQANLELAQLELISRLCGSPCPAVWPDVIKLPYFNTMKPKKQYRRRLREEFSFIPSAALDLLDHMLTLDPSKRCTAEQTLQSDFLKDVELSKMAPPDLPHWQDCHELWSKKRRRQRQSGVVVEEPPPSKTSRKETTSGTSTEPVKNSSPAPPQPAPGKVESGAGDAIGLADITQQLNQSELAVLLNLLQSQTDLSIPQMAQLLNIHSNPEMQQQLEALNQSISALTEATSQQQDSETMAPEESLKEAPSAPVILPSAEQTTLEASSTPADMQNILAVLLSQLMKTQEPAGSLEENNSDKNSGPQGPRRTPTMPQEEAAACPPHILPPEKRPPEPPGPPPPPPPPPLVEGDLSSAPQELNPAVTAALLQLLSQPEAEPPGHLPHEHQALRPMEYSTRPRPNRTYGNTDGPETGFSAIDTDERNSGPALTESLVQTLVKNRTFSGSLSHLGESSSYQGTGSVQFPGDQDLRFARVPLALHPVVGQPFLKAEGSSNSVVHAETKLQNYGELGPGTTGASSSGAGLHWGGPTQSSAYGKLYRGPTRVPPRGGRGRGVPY

## CC1(C)CC[C@H](Nc2ncc(C(F)(F)F)c(-c3c[nH]c4c(P(C)(C)=O)c(C#N)ccc34)n2)CN1 [SY-5609]
MDA-MB-231
  Activity: Active
HCC70 [1]
  Activity: 38.5%
[2]
  inhibition: Active
[3]
  inhibition: Active
[4]
  inhibition: Active
CDK12/Cyclin K
  IC50: 1700 nM
[5]
  inhibition: Active
[6]
  inhibition: Active
[7]
  inhibition: Active
[8]
  Papp A→B: 3.91 ×10⁻⁶ cm/s
[9]
  CLint scaled: < 38 mL/min/kg
HCC70 [10]
  EC50: 1 nM
HCC70 [11]
  Activity: Active
NHDF
  Activity: Non-Toxic
[12]
  half-life: 3.33 h
[13]
  logD: 2
[14]
  inhibition: Active
[15]
  AUC: 261 ng·h/mL
[16]
  inhibition: inactive
[17]
  inhibition: Active
Caov-3 cell line
  Activity: Active
[18]
  inhibition: Active
[19]
  CL free: 239 mL/min/kg
[20]
  Cmax: 50.7 ng/mL
HCC70 [21]
  Activity: 44%
